The list is not random: actives were taken first. Their share in the collection is about 2.2%.
Diaph act CS: compounds boosting diaphorase resazurin reduction – biochemical, uHTS, resorufin fluorescence, counter-screen for diaphorase-coupled primary assays, primary screen | Diaphorase/resazurin coupled assay, 16 min; stronger effect = higher value; 1 = vehicle wells, 0 = NADH-free wells | activation factor at 20 µM | 0.005% of 190,000 active;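 active = diaphorase activity raised at least twofold by the compound at 20 µM; inactive = activation factor below 2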
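Measured by – red resorufin fluorescence at 544/590 nm excitation/emission · Test system – Clostridium kluyveri diaphorase, purified enzyme · Incubation – reaction time 16 min, room temperature · Buffer or medium – 50 mM HEPES pH 7.4 with 4.542 mM MgCl2, 0.005% Tween 20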
Diaphorase inh: diaphorase inhibitors and chemical oxidizers, primary screen, counter-screen for diaphorase-coupled primary assays, biochemical, uHTS, resorufin fluorescence | diaphorase resazurin-to-resorufin fluorescence, NADH, 16 min; bacterial (C. kluyveri) enzyme, not human | 0.69% of 190,000 active | inhibition, % at 20 µM | AID 1217, 2008;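 active = primary screen inhibition at 20 µM above a set limit, cut at about 50% in these data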;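 note: plate controls were DMSO with full reaction for no effect and wells lacking NADH for full effect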
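controls = No-NADH positive control and DMSO neutral control | system = Clostridium kluyveri diaphorase enzyme | timing = reaction incubation of 16 min at room temperature | signal = resorufin fluorescence 544/590 nm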
ROMK primary: ROMK potassium channel modulators, primary screen, cell-based, thallium flux, MLSMR library; Tet-inducible ROMK, thallium flux fluorescence; actives lie on both sides; B-score at 10 µM; 2% of 130,000 active;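 active = signal ratio slope over the read window, or its plate-corrected B-score, at least 3 SD from the plate mean, either direction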;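 note: B-score of the F/F0 ratio slope over 7 to 12 s after thallium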
Target sequence (P48048 whole entry, looked up): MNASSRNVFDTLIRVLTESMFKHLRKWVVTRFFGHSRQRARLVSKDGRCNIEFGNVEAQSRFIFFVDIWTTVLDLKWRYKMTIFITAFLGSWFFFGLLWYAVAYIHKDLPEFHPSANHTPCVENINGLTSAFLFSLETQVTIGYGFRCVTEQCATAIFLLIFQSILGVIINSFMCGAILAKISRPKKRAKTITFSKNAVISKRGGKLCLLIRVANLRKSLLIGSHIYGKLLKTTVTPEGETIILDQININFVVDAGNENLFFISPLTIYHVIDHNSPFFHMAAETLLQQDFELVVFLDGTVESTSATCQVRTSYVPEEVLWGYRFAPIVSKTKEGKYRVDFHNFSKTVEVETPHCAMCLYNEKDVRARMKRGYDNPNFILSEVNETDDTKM
G6PDH counter: L. mesenteroides G6PDH inhibitors, counter-screen for G6PDH-coupled screening assays, biochemical, Leuconostoc mesenteroides enzyme; 0.12% of 200,000 active; AID 1020, 2008; Purified L. mesenteroides G6PDH, diaphorase/resazurin coupled fluorescence, 45 min; inhibition, % at 5 µM; in the data active = inhibition above about 50%
PMI activator: activators of human PMI, primary screen, biochemical, fluorescence intensity, near-Km mannose 6-phosphate; Mannose-6-phosphate isomerase (Homo sapiens), P34949; purified human PMI, coupled resazurin fluorescence, 20 min; stronger effect = higher value; 1 = vehicle control, 0 substrate-free wells; activation factor at 20 µM; 0.005% of 190,000 active;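 active = activation factor of 2 or more at 20 µM, relative to plate controls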
PMI act hi M6P: human PMI activators, high substrate, primary screen, biochemical, fluorescence intensity, near-saturating mannose 6-phosphate. activation factor at 20 µM. Mannose-6-phosphate isomerase (Homo sapiens), P34949. 0.34% of 190,000 active. coupled PMI enzyme assay, resazurin fluorescence, 20 min; stronger effect = higher value; 1 = untreated enzyme, 0 = substrate-free blank. AID 1216, 2008;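 active = activation factor of 2 or more at 20 µM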
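Technique: Diaphorase-driven resazurin-to-resorufin fluorescence, excitation 544, emission 590 nm | Assay system: Human PMI in coupled enzyme assay | Times: Enzyme reaction with compound 20 min at room temperature | Medium: HEPES-buffered pH 7.4 with magnesium and detergent | Reagent: Mannose-6-phosphate 1.0 mM (near-saturating) plus 0.22 mM NADP+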
* hit, by the source's call.

O=S(=O)(Nc1ccc2c(c1)nc1n2CCN(Cc2ccccc2)C1)c1ccc(Cl)cc1 was read as Diaph act CS 0.9, Diaphorase inh 12, G6PDH counter -1, PMI activator 1.6 and PMI act hi M6P 2.2*.
For CSc1nc(O)c(/C=C2\C=Nc3ccccc32)[nH]1 the results were Diaph act CS 0.8, Diaphorase inh 21, G6PDH counter 9, PMI activator 1 and PMI act hi M6P 1.
Screening COCCOC(=O)c1c(NC(=O)CN2CCOCC2)sc(C(N)=O)c1C returned Diaph act CS 0.9, Diaphorase inh 8, G6PDH counter 10, PMI activator 0.9 and PMI act hi M6P 1.
`CC(=O)c1ccc2c(c1)OCCOCCOCCOCCO2` gave ROMK primary 0.39.
Screening O=C(NC1CCCC1)c1sc(=S)n2c1[nH]c(=O)c1ccccc12 returned Diaph act CS 0.4, Diaphorase inh 61*, ROMK primary -1.4, G6PDH counter 10, PMI activator 1 and PMI act hi M6P 0.9.
COc1cc(C(=O)NC(=S)N(C)Cc2ccccc2)cc(OC)c1OC was read as Diaph act CS 1.1, Diaphorase inh -9, ROMK primary -0.66, G6PDH counter 1, PMI activator 1.1 and PMI act hi M6P 0.9.
For CCn1c(SCc2nc3sc(C(=O)O)c(C)c3c(=O)[nH]2)nc2ccccc21 the results were Diaph act CS 0.4, Diaphorase inh 61*, ROMK primary -2.1, G6PDH counter 7, PMI activator 1.5 and PMI act hi M6P 1.9.
`CC(Sc1nnc(NC2CCCCC2)s1)C(=O)Nc1ccc2c(c1)C(=O)c1ccccc1C2=O` (centres undefined) gave Diaph act CS 0.4, Diaphorase inh 56*, ROMK primary -0.0038, G6PDH counter 7, PMI activator 1.1 and PMI act hi M6P 1.1.
`COc1ccc(OCc2nc3c4cc(OC)c(OC)cc4nc(=S)n3[nH]2)cc1` gave Diaph act CS 0.1, Diaphorase inh 92*, G6PDH counter -63, PMI activator 0.8 and PMI act hi M6P 0.9.
COC(=O)CNC(=O)COC(=O)c1cc(SC)ccc1Cl was read as Diaph act CS 0.9, Diaphorase inh 7, ROMK primary -1.1, G6PDH counter 4, PMI activator 1 and PMI act hi M6P 1.1.
Screening Cc1ccc(C)c(CN2C(=O)c3ccccc3S(=O)c3ccc(C(=O)N4CCN(c5ccccn5)CC4)cc32)c1 (centres undefined) returned Diaph act CS 0.9, Diaphorase inh 15, ROMK primary -1.3, G6PDH counter 3, PMI activator 0.9 and PMI act hi M6P 1.
`CC12CCC(C(=O)N(CSC(=S)N/N=C\c3ccccc3)C1=O)C2(C)C` (centres undefined) gave Diaph act CS 0.4, Diaphorase inh 58*, G6PDH counter -2, PMI activator 0.9 and PMI act hi M6P 0.9.
Screening O=[N+]([O-])C1=CC=C2C(=NC3(CCCCC3)N2O)C1=NCCc1ccccc1 returned Diaph act CS 0.4, Diaphorase inh 63*, G6PDH counter 15, PMI activator 0.4 and PMI act hi M6P 0.4.
`COc1ccc(Br)cc1C(=O)Nc1ccc(O)cc1` gave Diaph act CS 0.9, Diaphorase inh 13, ROMK primary 0.031, G6PDH counter 15, PMI activator 0.9 and PMI act hi M6P 0.9.
CCOn1c(=O)c(-c2cccs2)[n+]([O-])c2ccccc21 was read as Diaph act CS 0.8, Diaphorase inh 21, G6PDH counter -1, PMI activator 0.9 and PMI act hi M6P 0.9.

High-throughput results (PubChem)
